{"source": "paper PMC5071636", "about": "(Acta Pharmaceutica Sinica. B, 2016)", "key": {"[1]": {"tested_on": "eEF2K", "conditions": "cited from earlier work"}, "[2]": {"tested_on": "eEF2K in cells", "conditions": "cited from earlier work"}, "[3]": {"tested_on": "eEF2 phosphorylation in MDA-MB-453 cells", "experiment": "Western blot of phospho-eEF2", "assay_type": "cell-based, human", "in_short": "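MDA-MB-453 grown in L15 with 10% FBS, 1 mmol/L pyruvate, 0.5 mg/mL geneticin, no CO2. Seeded at 2×10^5 cells/well; 24 h later given test compound at several concentrations for 6 h. Lysed in 2× SDS loading buffer, 95 °C 10 min, on 10% gels to PVDF, milk-blocked. Probed overnight at 4 °C for phospho-eEF2 Thr56 and eEF2, β-actin loading control. Fluorescent secondary read-out. Three independent experiments in duplicate, mean ±SEM.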"}, "[4]": {"tested_on": "eEF2 phosphorylation in H1299 cells", "experiment": "Western blot of phospho-eEF2 in H1299 cells", "assay_type": "cell-based, human", "conditions": "6 h treatment"}, "[5]": {"tested_on": "eEF2 phosphorylation in HCT116 cells", "experiment": "Western blot of phospho-eEF2 in HCT116 cells", "assay_type": "cell-based, human", "conditions": "6 h treatment"}, "[6]": {"tested_on": "cells", "conditions": "at high concentrations; cited from earlier work"}}, "data": [{"smiles": "CCCCCCCCCCCCCCCC[n+]1ccn(Cc2ccccc2)c1C.[I-]", "note": "[NH125, 1-Benzyl-3-cetyl-2-methylimidazolium iodide]", "values": [{"measurement": "effect on eEF2K activity in vitro", "setting": "[1]", "result": "inhibits eEF2K activity"}, {"measurement": "effect on eEF2 phosphorylation in vivo", "setting": "[2]", "result": "promotes eEF2 phosphorylation"}]}, {"smiles": "CCn1c(=O)c2cc(C(N)=O)c(N)nc2n(C2CC2)c1=O", "note": "[A484954]", "values": [{"measurement": "effect on eEF2 phosphorylation (p-eEF2)", "setting": "[3]; MDA-MB-453 cells, 6 h treatment", "result": "capable of inhibiting eEF2 phosphorylation"}, {"measurement": "total protein level of eEF2", "setting": "[3]; in the cell", "result": "not affected"}, {"measurement": "effect on eEF2 phosphorylation (p-eEF2)", "setting": "[4]", "result": "capable of inhibiting eEF2 phosphorylation"}, {"measurement": "effect on eEF2 phosphorylation (p-eEF2)", "setting": "[5]", "result": "capable of inhibiting eEF2 phosphorylation"}, {"measurement": "potency on eEF2K in cells", "setting": "[2]", "result": "rather low potency"}, {"measurement": "cytotoxicity", "setting": "[6]", "result": "cytotoxic at high concentrations"}]}, {"smiles": "c1cnc2sccc2c1", "note": "[Thieno [2,3-b] pyridine]", "values": [{"measurement": "inhibitory effects on eEF2K in cells", "setting": "[2]", "result": "weak inhibitory effects"}]}]}
